Results reported in ChEMBL document CHEMBL1123392 (J Med Chem, 1986).
The source made the active and inactive calls. No cut-off for these calls is given here.

How the values were obtained:
Rattus norvegicus [1] = experiment: Dopaminergic activity in rats rendered hypokinetic by the bilateral injection of 6-hydroxydopamine (6-OHDA) into the anterolateral hypothalamus at dose of 50 mg/kg sc; Inactive; assay type: functional, organism-based; parameters: dose 50 mg/kg
Rattus norvegicus [2] = species: Rattus norvegicus; experiment: Ability to induce contralateral rotational behavior in rats with a unilateral 6-OHDA-induced lesion of the nigrostriatal dopamine (DA) pathway; assay type: functional
Outline: (§1)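 Male Sprague–Dawley rats given unilateral 6-OHDA (8 μg in 3 μL, with ascorbic acid) into the left medial forebrain bundle under pentobarbital anesthesia. Rats were selected 3–4 weeks later for turning 8–10/min after apomorphine 0.25 mg/kg sc. Groups of 4–8 were dosed sc (in water or Tween 80 suspension) and recorded in automatic rotometers until turning stopped. Outputs: total contralateral turns and peak rotations/min.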

Rattus norvegicus [3] = experiment: Effective dose which lowered the serum prolactin levels after ip administration in rats; assay type: functional
Outline: (§2)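 Sprague–Dawley rats given α-methyltyrosine 200 mg/kg ip 1 h before compound. Decapitated 30 min after ip or 60 min after oral dosing. Serum prolactin measured by double-antibody RIA. ED50 = dose lowering prolactin to 50% of the α-methyltyrosine-treated control, from one dose–response curve of at least seven doses with 7–9 rats per dose.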

D(2) dopamine receptor = D(2) dopamine receptor (Rattus norvegicus, UniProt P61169); experiment: Compound was for its ability to displace [3H]haloperidol binding to rat striatal Dopamine receptor D2
Outline: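 Rat striatal membranes at about 20 mg/mL final tissue concentration. [3H]haloperidol 2 nM, incubated 10 min. Nonspecific binding defined with (+)-butaclamol 1.0 μM.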

[4] = target: T1, Adrenergic receptor alpha-1 (Rattus norvegicus, UniProt P15823+P23944+P43140); experiment: Ability to displace [3H]WB-4101 from rat brain alpha-1 adrenergic receptor
T1 sequence (P15823 whole entry): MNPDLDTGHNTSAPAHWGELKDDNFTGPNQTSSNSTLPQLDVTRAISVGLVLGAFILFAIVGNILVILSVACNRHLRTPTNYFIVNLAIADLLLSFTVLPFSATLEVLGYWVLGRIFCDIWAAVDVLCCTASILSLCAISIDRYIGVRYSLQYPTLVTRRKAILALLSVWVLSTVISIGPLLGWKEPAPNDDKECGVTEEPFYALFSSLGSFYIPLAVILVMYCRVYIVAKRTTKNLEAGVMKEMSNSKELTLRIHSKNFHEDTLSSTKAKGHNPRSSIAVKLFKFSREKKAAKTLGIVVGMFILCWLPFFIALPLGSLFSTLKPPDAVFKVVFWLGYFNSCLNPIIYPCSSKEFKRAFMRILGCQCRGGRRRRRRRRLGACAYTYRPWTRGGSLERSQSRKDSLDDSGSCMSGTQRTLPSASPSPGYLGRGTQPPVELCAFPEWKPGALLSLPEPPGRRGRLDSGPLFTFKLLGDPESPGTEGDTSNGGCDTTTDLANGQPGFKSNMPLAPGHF
T1 sequence (P23944 whole entry): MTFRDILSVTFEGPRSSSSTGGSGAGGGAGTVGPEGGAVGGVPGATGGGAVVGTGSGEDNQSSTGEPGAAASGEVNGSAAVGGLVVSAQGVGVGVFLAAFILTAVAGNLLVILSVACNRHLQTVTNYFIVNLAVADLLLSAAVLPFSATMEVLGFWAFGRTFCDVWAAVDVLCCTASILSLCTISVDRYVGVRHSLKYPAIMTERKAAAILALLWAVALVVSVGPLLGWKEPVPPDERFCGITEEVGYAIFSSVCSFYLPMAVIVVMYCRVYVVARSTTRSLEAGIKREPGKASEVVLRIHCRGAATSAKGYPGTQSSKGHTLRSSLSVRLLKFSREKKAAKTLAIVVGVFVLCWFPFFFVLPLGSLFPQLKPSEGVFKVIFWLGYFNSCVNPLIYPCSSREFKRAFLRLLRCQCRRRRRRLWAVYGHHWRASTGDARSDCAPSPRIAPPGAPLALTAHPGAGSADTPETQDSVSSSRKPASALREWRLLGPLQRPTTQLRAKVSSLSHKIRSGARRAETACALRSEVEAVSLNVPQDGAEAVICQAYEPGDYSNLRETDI
T1 sequence (P43140 whole entry): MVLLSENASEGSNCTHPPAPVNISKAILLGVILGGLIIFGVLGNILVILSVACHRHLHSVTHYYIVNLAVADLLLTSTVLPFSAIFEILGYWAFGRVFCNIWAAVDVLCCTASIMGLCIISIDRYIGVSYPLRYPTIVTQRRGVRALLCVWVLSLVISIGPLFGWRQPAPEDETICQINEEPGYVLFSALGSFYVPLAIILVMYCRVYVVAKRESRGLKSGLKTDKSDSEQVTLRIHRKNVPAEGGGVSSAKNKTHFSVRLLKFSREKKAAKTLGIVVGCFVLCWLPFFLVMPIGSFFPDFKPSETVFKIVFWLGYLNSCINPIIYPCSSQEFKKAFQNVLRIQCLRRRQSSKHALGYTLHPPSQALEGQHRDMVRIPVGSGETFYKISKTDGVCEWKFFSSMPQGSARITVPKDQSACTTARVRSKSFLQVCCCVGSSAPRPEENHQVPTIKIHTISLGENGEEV
Outline: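 Rat whole brain minus cerebellum and brain stem, membranes at about 20 mg/mL final tissue concentration. [3H]WB-4101 0.22 nM, incubated 15 min. Nonspecific binding defined with (-)-norepinephrine 2 μM. IC50 = concentration giving 50% displacement of specific binding, taken from Hill linearization. Three separate experiments.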

Rattus norvegicus [5] = experiment: Max. intensity of rotational behavior in rats with a unilateral 6-OHDA-induced lesion of the nigrostriatal dopamine (DA) pathway at dose of 2.5 mg/kg sc; assay type: functional; conditions: route subcutaneous; outline: as §1
Rattus norvegicus [6] = experiment: Dopaminergic activity in rats rendered hypokinetic by the bilateral injection of 6-hydroxydopamine (6-OHDA) into the anterolateral hypothalamus at dose of 10 mg/kg sc; assay type: functional; conditions: route subcutaneous
Rattus norvegicus [7] = experiment: Effective dose which lowered the serum prolactin levels after po administration in rats; assay type: functional; outline: as §2
Rattus norvegicus [8] = experiment: Dopaminergic activity in rats rendered hypokinetic by the bilateral injection of 6-hydroxydopamine (6-OHDA) into the anterolateral hypothalamus at dose of 5 mg/kg sc; assay type: functional; conditions: route subcutaneous
Rattus norvegicus [9] = species: Rattus norvegicus; experiment: Ability to induce contralateral rotational behavior in rats with a unilateral 6-OHDA-induced lesion of the nigrostriatal dopamine (DA) pathway.; assay type: functional; outline: as §1
Rattus norvegicus [10] = experiment: Max. intensity of rotational behavior in rats with a unilateral 6-OHDA-induced lesion of the nigrostriatal dopamine (DA) pathway at dose of 2.5 mg/kg sc.; assay type: functional; outline: as §1
Rattus norvegicus [11] = experiment: Dopaminergic activity in rats rendered hypokinetic by the bilateral injection of 6-hydroxydopamine (6-OHDA) into the anterolateral hypothalamus at dose of 25 mg/kg sc; assay type: functional; conditions: route subcutaneous
Rattus norvegicus [12] = experiment: Dopaminergic activity in rats rendered hypokinetic by the bilateral injection of 6-hydroxydopamine (6-OHDA) into the anterolateral hypothalamus at dose of 25 mg/kg sc; Inactive; assay type: functional, organism-based; parameters: dose 25 mg/kg
Rattus norvegicus [13] = experiment: Dopaminergic activity in rats rendered hypokinetic by the bilateral injection of 6-hydroxydopamine (6-OHDA) into the anterolateral hypothalamus at dose of 1.25 mg/kg sc; assay type: functional; conditions: route subcutaneous
Rattus norvegicus [14] = experiment: Dopaminergic activity in rats rendered hypokinetic by the bilateral injection of 6-hydroxydopamine (6-OHDA) into the anterolateral hypothalamus at dose of 50 mg/kg sc; assay type: functional; conditions: route subcutaneous
Rattus norvegicus [15] = experiment: Dopaminergic activity in rats rendered hypokinetic by the bilateral injection of 6-hydroxydopamine (6-OHDA) into the anterolateral hypothalamus at dose of 2.5 mg/kg sc; assay type: functional; conditions: route subcutaneous
[16] = Rattus norvegicus, Serum, ip, read-out: ED50
[17] = Rattus norvegicus, Serum, po, read-out: ED50

D(2) dopamine receptor, sequence (P61169 whole entry): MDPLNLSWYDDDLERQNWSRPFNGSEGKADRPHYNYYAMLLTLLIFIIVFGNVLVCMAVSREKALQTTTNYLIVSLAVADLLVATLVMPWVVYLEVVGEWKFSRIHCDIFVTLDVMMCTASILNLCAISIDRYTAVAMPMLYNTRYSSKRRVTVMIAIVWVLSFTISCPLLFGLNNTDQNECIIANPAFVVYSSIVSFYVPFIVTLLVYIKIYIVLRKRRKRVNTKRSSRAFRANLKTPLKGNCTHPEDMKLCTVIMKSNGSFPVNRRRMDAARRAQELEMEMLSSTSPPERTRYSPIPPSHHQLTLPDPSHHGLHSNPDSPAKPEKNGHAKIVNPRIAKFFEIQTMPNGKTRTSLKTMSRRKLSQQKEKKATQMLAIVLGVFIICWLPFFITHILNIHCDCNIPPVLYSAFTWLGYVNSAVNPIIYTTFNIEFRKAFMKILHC

In the case of `COc1ccc(CC/N=c2/cccccc2O)cc1OC`, the Activity (Rattus norvegicus [1]) is reported as “inactive”.

With `COc1ccc(CCN2CCCN(c3cccccc3=O)CC2)cc1OC` the Activity (Rattus norvegicus [1]) was “inactive”.

With `O=c1cccccc1N1CCN(CCc2ccc(F)cc2)CC1` the Activity (Rattus norvegicus [1]) was “inactive”.

`COc1ccc(C(O)CN2CCN(c3cccccc3=O)CC2)cc1OC.Cl` (centres undefined) gave an Activity (Rattus norvegicus [2]) of 823, an ED50 (Rattus norvegicus [3]; [16]) of 0.48 mg/kg and an IC50 (D(2) dopamine receptor) of 1500 nM. For the same compound, the IC50 [4] was 1.07 µM, the Max intensity (Rattus norvegicus [5]) was 9.2 rotations min-1 and the Activity (Rattus norvegicus [6]) was 191. For the same compound, the ED50 (Rattus norvegicus [7]; [17]) was 2 mg/kg.

`NCCc1ccc(O)c(O)c1` [DOPAMINE] showed an IC50 [4] of 90 µM.

In the case of `COc1ccc([C@@H](O)CN2CCN(c3cccccc3=O)CC2)cc1OC`, the Activity (Rattus norvegicus [8]) is reported as 27, the Activity (Rattus norvegicus [9]) is reported as 140 and the ED50 (Rattus norvegicus [3]; [16]) is reported as 2.7 mg/kg. It also gave an IC50 (D(2) dopamine receptor) of 16600 nM, a Max intensity (Rattus norvegicus [10]) of 1.3 rotations min-1 and an IC50 [4] of 1.44 µM.

In the case of `COc1ccc(CCN2CCN(c3cccccc3=O)CC2)cc1OC`, the IC50 (D(2) dopamine receptor) is reported as 880 nM and the Activity (Rattus norvegicus [6]) is reported as 101.

`O=c1cccccc1N1CCN(CCc2ccc(O)c(O)c2)CC1` was tested, and the IC50 (D(2) dopamine receptor) was 760 nM and the Activity (Rattus norvegicus [11]) was 98.

For `COc1cccc(C(O)CN2CCN(c3cccccc3=O)CC2)c1` (centres undefined), the Activity (Rattus norvegicus [1]) was “inactive”.

In the case of `COc1cc(C(O)CN2CCN(c3cccccc3=O)CC2)ccc1O` (centres undefined), the Activity (Rattus norvegicus [12]) is reported as “inactive”.

In the case of `O=c1cccccc1N1CCN(CC(O)c2ccccc2)CC1` (centres undefined), the Activity (Rattus norvegicus [1]) is reported as “inactive”.

In the case of `COc1ccc(CCNCC/N=c2/cccccc2O)cc1OC`, the Activity (Rattus norvegicus [1]) is reported as “inactive”.

Compound `COc1ccc([C@H](O)CN2CCN(c3cccccc3=O)CC2)cc1OC` [CILADOPA] has an Activity (Rattus norvegicus [8]) of 320, an Activity (Rattus norvegicus [9]) of 1770 and an ED50 (Rattus norvegicus [3]; [16]) of 0.36 mg/kg. The IC50 (D(2) dopamine receptor) was 2200 nM, the Max intensity (Rattus norvegicus [10]) was 10.7 rotations min-1 and the IC50 [4] was 1.09 µM. The ED50 (Rattus norvegicus [7]; [17]) was 0.9 mg/kg.

Work on `CC(C)C[C@H]1C(=O)N2CCC[C@H]2[C@]2(O)O[C@](NC(=O)[C@@H]3C=C4c5cccc6[nH]c(Br)c(c56)C[C@H]4N(C)C3)(C(C)C)C(=O)N12` [BROMOCRIPTINE] yielded an Activity (Rattus norvegicus [9]) of 836, an ED50 (Rattus norvegicus [3]; [16]) of 0.24 mg/kg and a Max intensity (Rattus norvegicus [10]) of 4.7 rotations min-1. For the same compound, the Activity (Rattus norvegicus [6]) was 112 and the ED50 (Rattus norvegicus [7]; [17]) was 0.6 mg/kg.

With `COc1ccc([C@H](O)[C@@H](C)N2CCN(c3cccccc3=O)CC2)cc1OC` (stereo in doubt; 18) the Activity (Rattus norvegicus [13]) was 186, the Activity (Rattus norvegicus [9]) was 2109 and the ED50 (Rattus norvegicus [3]) was 0.04 mg/kg. For the same compound, the Max intensity (Rattus norvegicus [10]; 2.5 mg/kg) was 14.6 rotations min-1 and the ED50 (Rattus norvegicus [7]) was 0.15 mg/kg.

`COc1ccc(C(O)CN2CCN(c3cccccc3=O)CC2)cc1` (centres undefined) showed an Activity (Rattus norvegicus [14]) of 105.

In the case of `COc1ccc([C@H](O)[C@@H](C)N2CCN(c3cccccc3=O)CC2)cc1OC` (stereo in doubt; 14), the Activity (Rattus norvegicus [9]) is reported as 1903, the ED50 (Rattus norvegicus [3]) is reported as 0.2 mg/kg and the IC50 (D(2) dopamine receptor) is reported as 1050 nM. It also gave an Activity (Rattus norvegicus [15]) of 111, a Max intensity (Rattus norvegicus [10]; 2.5 mg/kg) of 9.5 rotations min-1 and an ED50 (Rattus norvegicus [7]; [17]) of 0.25 mg/kg.

For `O=c1cccccc1N1CCN(CC(O)c2ccc(F)cc2)CC1` (centres undefined), the Activity (Rattus norvegicus [1]) was “inactive”.

For `COc1ccc(C(O)CN2CCN(c3ccccc3)CC2)cc1OC` (centres undefined), the Activity (Rattus norvegicus [1]) was “inactive”.

With `O=c1cccccc1N1CCN(CCc2ccccc2)CC1` the Activity (Rattus norvegicus [1]) was “inactive”.

`COc1ccc([C@@H](O)[C@@H](C)N2CCN(c3cccccc3=O)CC2)cc1OC` gave an IC50 (D(2) dopamine receptor) of 8550 nM and an Activity (Rattus norvegicus [6]) of 55.

Compound `COc1ccc([C@H](O)[C@@H](C)N2CCN(c3cccccc3=O)CC2)cc1OC` (stereo in doubt; 17) has an Activity (Rattus norvegicus [9]) of 121, an ED50 (Rattus norvegicus [3]) of 2.2 mg/kg and an Activity (Rattus norvegicus [15]) of 20. The Max intensity (Rattus norvegicus [10]; 2.5 mg/kg) was 1.1 rotations min-1.

For `COc1cc(C(O)CN2CCN(c3cccccc3=O)CC2)cc(OC)c1OC` (centres undefined), the Activity (Rattus norvegicus [1]) was “inactive”.
